According to ChEMBL document CHEMBL1687716, “Pharmacokinetics of L-arginine in adults with moderately severe malaria” (Antimicrob Agents Chemother, 2008):

Legend:
[1] = tested on: Homo sapiens; assay: Toxicity in patient with severe malaria assessed as pain at drug infusion site at 3 to 12 g, iv for 30 mins via infusion pump; assay type: organism-based; conditions: in vivo, 0.5 h
[2] = tested on: Homo sapiens; assay: Toxicity in patient with severe malaria assessed as inflammation at 3 to 12 g, iv for 30 mins via infusion pump; assay type: organism-based; conditions: in vivo, 0.5 h
[3] = tested on: Homo sapiens; assay: Toxicity in patient with severe malaria assessed as effect on pulse rate at 3 to 12 g, iv for 30 mins via infusion pump measured during drug infusion; assay type: organism-based; conditions: in vivo, 0.5 h
[4] = tested on: Homo sapiens; assay: Toxicity in patient with severe malaria assessed as effect on pulse rate at 3 to 12 g, iv for 30 mins via infusion pump measured after drug infusion; assay type: organism-based; conditions: in vivo, 0.5 h
[5] = tested on: Homo sapiens; assay: Toxicity in patient with severe malaria assessed as effect on respiratory rate at 3 to 12 g, iv for 30 mins via infusion pump measured during drug infusion; assay type: organism-based; conditions: in vivo, 0.5 h
[6] = tested on: Homo sapiens; assay: Toxicity in patient with severe malaria assessed as effect on respiratory rate at 3 to 12 g, iv for 30 mins via infusion pump measured after drug infusion; assay type: organism-based; conditions: in vivo, 0.5 h
[7] = tested on: Homo sapiens; assay: Toxicity in patient with severe malaria assessed as decrease of systolic blood pressure at 3 to 6 g, iv for 30 mins via infusion pump; assay type: organism-based, Artery; conditions: in vivo, 0.5 h
Method in brief: (§1)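 In adults with malaria on IV quinine, 10 per dose, systolic and diastolic blood pressure were recorded at baseline and immediately at the end of a 30-min IV L-arginine infusion (in saline, 10% or less). They were followed afterward to check return to baseline. Mean change was given with 95% CI and P value.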

[8] = tested on: Homo sapiens; assay: Toxicity in patient with severe malaria assessed as decrease of diastolic blood pressure at 3 to 6 g, iv for 30 mins via infusion pump; assay type: organism-based, Artery; conditions: in vivo, 0.5 h; method in brief: as §1
[9] = tested on: Homo sapiens; assay: Toxicity in patient with severe malaria assessed as decrease of systolic blood pressure at 12 g, iv for 30 mins via infusion pump; assay type: organism-based, Artery; conditions: in vivo, 0.5 h; method in brief: as §1
[10] = tested on: Homo sapiens; assay: Toxicity in patient with severe malaria assessed as decrease of diastolic blood pressure at 12 g, iv for 30 mins via infusion pump; assay type: organism-based, Artery; conditions: in vivo, 0.5 h; method in brief: as §1
[11] = Plasma concentration in patient with severe malaria at 3 g, iv for 30 mins via infusion pump; assay type: ADME, organism-based; conditions: human
Method in brief: (§2)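 Adults with moderately severe malaria, all on IV quinine, were placed in groups of 10 per dose. L-arginine was diluted in normal saline to 10% or less and given IV through an antecubital cannula over 30 min. Plasma was taken at 8–11 time points up to 24 h, separated within 30 min and stored at −70°C. Samples were ethanol-deproteinized with norleucine as internal standard, AccQFluor-derivatized and measured by HPLC. Peak was taken after the end of infusion.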

[12] = Plasma concentration in patient with severe malaria at 6 g, iv for 30 mins via infusion pump; assay type: ADME, organism-based; conditions: human; method in brief: as §2
[13] = Plasma concentration in patient with severe malaria at 12 g, iv for 30 mins via infusion pump; assay type: ADME, organism-based; conditions: human; method in brief: as §2
[14] = Primary phase half life in patient with severe malaria administered as iv for 30 mins via infusion pump; assay type: ADME, organism-based; conditions: human, in vivo, read-out: alphat1/2
Method in brief: (§3)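 Half-lives came from a population model fitted in NONMEM (FOCE with interaction) to plasma HPLC levels from infused patients and from patients not given L-arginine. The model was two-compartment linear with first-order elimination and combined proportional and additive residual error. Baseline and natural recovery were fitted by a second-order polynomial. CV% was estimated by simulation assuming a log-normal distribution.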

[15] = Terminal half life in patient with severe malaria administered as iv for 30 mins via infusion pump; assay type: ADME, organism-based; conditions: human, in vivo, read-out: beta t1/2 (converted); method in brief: as §3

N=C(N)NCCC[C@H](N)C(=O)O [ARGININE]
Activity [1]: Non-toxic | Activity [2]: Non-toxic | Activity [3]: Non-toxic | Activity [4]: Non-toxic | Activity [5]: Non-toxic | Activity [6]: Non-toxic | Activity [7]: Non-toxic | Activity [8]: Non-toxic | Activity [9]: 5 mmHg | Activity [10]: 5 mmHg | concentration at 0.5 h [11]: 288 µM | concentration at 0.5 h [12]: 809 µM | concentration at 0.5 h [13]: 1310 µM | half-life [14]: 0.25 h | half-life [15]: 3.75 h
